Screens: PubChem BioAssay, several laboratories
Shown are actives, neighbours in structure and some others; about 1.9% of the full set was active somewhere.
FAS-TE inh – FAS thioesterase domain inhibitors, primary screen, biochemical, fluorescence intensity, uHTS; inhibition, % at 15 µM; recombinant FAS-TE, OMFH fluorogenic substrate, fluorescence endpoint; AID 602261, 2012; 0.67% of 360,000 active;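 active = compounds whose normalised, plate-corrected inhibition of enzyme fluorescence in the single-dose primary screen is 50% or more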
ADAM10 inh – human ADAM10 inhibitors, primary screen, biochemical, QFRET, HTS. 0.62% of 370,000 active. AID 720582, 2013. Disintegrin and metalloproteinase domain-containing protein 10 (Homo sapiens), O14672. recombinant ADAM10, EDANS/DABCYL FRET peptide cleavage, 3 h. inhibition, % at 7 µM;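 active = inhibition above a per-campaign cutoff equal to the mean of compounds falling between control-based bounds plus 3 SD, cut at about 20% in these data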
SENP1 FRET inh – human SENP1 catalytic domain inhibitors, primary screen, biochemical, FRET, uHTS. 0.21% of 360,000 active. inhibition, % at 10 µM. recombinant SENP1 catalytic domain, CyPet-SUMO1-YPet FRET cleavage. Sentrin-specific protease 1 (Homo sapiens), Q9P0U3;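 active = inhibition at least 30% at 10 µM, raw YFP signal under a set limit, fluorescence ratio 0.5 to 1.5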
Target sequence (Q9P0U3 419-644 limits assumed): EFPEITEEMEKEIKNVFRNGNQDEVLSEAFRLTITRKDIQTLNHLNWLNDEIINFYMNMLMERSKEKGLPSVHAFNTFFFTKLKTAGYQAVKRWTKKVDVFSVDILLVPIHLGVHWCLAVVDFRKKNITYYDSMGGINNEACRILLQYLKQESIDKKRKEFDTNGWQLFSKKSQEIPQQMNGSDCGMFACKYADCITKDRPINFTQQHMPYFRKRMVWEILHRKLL
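Test system: hSENP1 catalytic domain, recombinant; Amount: 20 pM final SENP1 enzyme; Medium: Tris pH 8 buffer plus EDTA, NaCl, BME, BSA, NP40, catalase; Schedule: 50 min enzyme reaction, room temperature, light-protected; Technique: FRET fluorescence in CFP and YFP emission channels; Controls: no-enzyme wells low, DMSO-plus-enzyme wells high control.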
ADAM17 inh – ADAM17 inhibitors, primary screen, biochemical, QFRET; Disintegrin and metalloproteinase domain-containing protein 17 (Homo sapiens), P78536; recombinant ADAM17, EDANS/DABCYL FRET peptide cleavage; inhibition, % at 6.95 µM; 0.83% of 370,000 active;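 active = inhibition above the mean of compounds lying between control limits plus 3 SD, set per campaign, cut at about 8.5% in these data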
FAS-TE inh conf – FAS thioesterase domain inhibitors, confirmation, biochemical, fluorescence intensity, single concentration; shares compounds with FAS-TE inh; recombinant FAS-TE, OMFH fluorogenic substrate; inhibition, % at 15 µM; 45% of 2,300 active;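 active = compounds inhibiting the enzyme by at least 50% at 15 µM in any one of the replicates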
Each line names hits and unclear results; the compound was inactive in the other large screens (follow-up assays come after a bar, where shown).

CCOC(=O)NC[C@@]1(C(=O)OC)CC(=O)N(C)[C@@H]1c1ccccc1	none (no result: FAS-TE inh, SENP1 FRET inh)
COC(=O)[C@H]1[C@H](CCc2ccccc2)NC(=O)N(Cc2ccccc2)[C@@H]1C	none
Cc1ccc(CNC(=O)C(C(=O)NCc2ccc(C)o2)c2ncc(C(F)(F)F)cc2Cl)o1	FAS-TE inh 62 | FAS-TE inh conf inactive
Cc1cc(C)cc(CSc2ccc(S(=O)(=O)N3CCCC3)cn2)c1	none
O=C1CC(c2ccccc2)CC2=C1C1(CCCC1)N=C(Nc1nc3ccccc3o1)N2 (configuration not stated)	FAS-TE inh 69 | FAS-TE inh conf inactive
COc1cccc(C(Nc2ccccn2)c2c(NC(=O)c3ccco3)sc(C)c2C)c1 (configuration not stated)	FAS-TE inh 54 | FAS-TE inh conf inactive
Cc1nnc(Sc2cc(NCCO)c([N+](=O)[O-])c3nonc23)s1	FAS-TE inh 65 | FAS-TE inh conf 64
CC(C)(C)c1ccc(-c2nnc(SCC(=O)c3ccc4ccccc4c3)n2-c2ccc(Cl)cc2)cc1	none (no result: FAS-TE inh, SENP1 FRET inh)
Cc1ccc(Cn2c([N+](=O)[O-])cnc2C)cc1	none
O=C(NCc1nc2ccccc2[nH]1)C1=C[C@H](c2ccccc2)C[C@H](OCc2ccc(CO)cc2)O1	none
COc1ccc(NC(=O)CSc2nnc(-c3ccccc3Cl)n2Cc2ccco2)c(OC)c1	none
COc1ccc2[nH]c3c(c2c1)CCN1C(=O)C(CC(=O)NCc2ccco2)C[C@H](C(=O)N2CCOCC2)[C@@]31CCC1CCCC1 (some centres not stated)	FAS-TE inh 65 | FAS-TE inh conf 76
COc1ccc(C2(C)NC(=O)N(CC(=O)Nc3ccc(S(=O)(=O)N4CCCC4)cc3)C2=O)cc1 (configuration not stated)	none
COc1ccc(N2C(=O)C3ON(C4SC(=S)N(C)C4(C)C)C(c4ccc(Cl)cc4)C3C2=O)cc1 (configuration not stated)	FAS-TE inh 70.9 | FAS-TE inh conf inactive
C[C@@H](NC(=O)c1[nH]cnc1C(=O)Nc1ccc(Cl)cc1)c1ccccc1	FAS-TE inh 63.8 | FAS-TE inh conf 62.8
Cc1ccccc1-n1cnc2c(sc3nc(N4CCOCC4)c4c(c32)CCCC4)c1=O	FAS-TE inh 66 | FAS-TE inh conf inactive
COc1ccccc1-c1nnc(-c2ccc(C)cc2)o1	none
Cn1c(=O)c2cc3c(nc2n(C)c1=O)CC(c1ccccc1)CC3=O (configuration not stated)	FAS-TE inh 60 | FAS-TE inh conf 51
COCc1[nH]nc2c1C(c1cccc(C(F)(F)F)c1)N(c1ccc(OC)cc1)C2=O (configuration not stated)	none (no result: FAS-TE inh, SENP1 FRET inh)
COC(=O)C1CN(Cc2ccc(OC)cc2)CCS(=O)(=O)N1Cc1cn(Cc2ccc(C)cc2)nn1 (configuration not stated)	none (no result: FAS-TE inh, SENP1 FRET inh)
Clc1ccc(-n2c(Cc3cccs3)nnc2SC/C=C/c2ccccc2)cc1	none (no result: FAS-TE inh, SENP1 FRET inh)
Cc1ccc(C(=O)c2cc([N+](=O)[O-])ccc2N2CCOCC2)cc1	none
CCOC1=C2[C@H](c3ccc(C)cc3)N(S(=O)(=O)c3ccc(C)cc3)C[C@H]2n2c(=O)n(-c3ccccc3)c(=O)n2C1	none
O=C(CSc1ncnc2c1nnn2Cc1ccccc1)NC1CCCCC1	FAS-TE inh 58 | FAS-TE inh conf 49
CC(c1ccc(NC(=O)OC(C)(C)C)cc1)c1cn(C)c2ccccc12 (configuration not stated)	none (no result: FAS-TE inh, SENP1 FRET inh)
CCOc1cc(/C=N/O)cc(Br)c1OCC	none
O=C(OCc1ccc([N+](=O)[O-])cc1)C1CCN(S(=O)(=O)c2ccccc2)CC1	FAS-TE inh 60 | FAS-TE inh conf 60
COc1ccc(C2=C(C=C(C#N)C#N)C(c3ccccc3C)c3ccccc3O2)cc1OC (configuration not stated)	FAS-TE inh 69.2 | FAS-TE inh conf inactive
O=C(c1ccc(Cl)cc1)[C@@H]1[C@@H]2C(=O)N(c3cccc4ccccc34)C(=O)[C@@H]2C2c3ccccc3C=NN21 (some centres not stated)	FAS-TE inh 85 | FAS-TE inh conf inactive
CC(=O)N1N=C(c2cccc([N+](=O)[O-])c2)OC1c1cccc(Br)c1 (configuration not stated)	FAS-TE inh 54 | FAS-TE inh conf 60
O=S(=O)(CC1NCc2cc(F)ccc21)NCc1ccccc1 (configuration not stated)	none (no result: FAS-TE inh, SENP1 FRET inh)
CCOC1=C2[C@H](c3ccccc3)N(S(=O)(=O)c3ccc(C)cc3)C(C(C)(C)C)[C@H]2n2c(=O)n(-c3ccccc3)c(=O)n2C1 (some centres not stated)	FAS-TE inh 88.6 | FAS-TE inh conf inactive
O=C(OCc1ccc([N+](=O)[O-])cc1)c1cc([N+](=O)[O-])ccc1N1CCOCC1	FAS-TE inh 79.8 | FAS-TE inh conf 75.8
Cc1nnc(Sc2cc(NCCCO)c([N+](=O)[O-])c3nonc23)s1	FAS-TE inh 63 | FAS-TE inh conf 69
CC(=O)c1cccc(-c2ccnc3c2CC(C(=O)Nc2ccc(C(C)C)cc2)O3)c1 (configuration not stated)	FAS-TE inh 55 | FAS-TE inh conf 59
Cc1ccc(COC(=O)c2cc([N+](=O)[O-])ccc2N2CCOCC2)cc1	FAS-TE inh 53.9 | FAS-TE inh conf 52.0
CC(C)OC(=O)/C(C#N)=C/c1cn(C)c2ccccc12	FAS-TE inh 52 | FAS-TE inh conf 49
CCCN(CCC)c1nc2ccccc2n2c(C)nnc12	none
Cc1ccc(O)c(C(=O)c2cc(C#N)c(=O)n(CC3CCCO3)c2)c1 (configuration not stated)	none
COc1ccc2[nH]c3c(c2c1)CCN1C(=O)C(CC(=O)NCc2ccc(OC)c(OC)c2)C[C@H](C(=O)N2CCOCC2)[C@@]31CCC1CCCC1 (some centres not stated)	none
COc1cccc(NC(=O)CN2C(=O)COc3ccc(S(=O)(=O)N4CCC(C)CC4)cc32)c1	FAS-TE inh 61 | FAS-TE inh conf 66
CCN(CC)c1ccc(N=Nc2nn(C)c(C)c2[N+](=O)[O-])cc1	none
Cc1ccc(S(=O)(=O)N2CCCC2C(=O)Nc2nc3ccccc3s2)cc1 (configuration not stated)	none (no result: ADAM10 inh, ADAM17 inh)
COc1ccc(CC(=O)N(C)Cc2ccc(C(C)(C)C)cc2)cc1S(=O)(=O)N1CCOCC1	FAS-TE inh 80 | FAS-TE inh conf 82
Cc1ccc(N2C(=O)N3[C@H]4c5ccccc5OC[C@@H]4[C@@H](c4ccccc4)[C@@]3(C)C2=O)cc1	FAS-TE inh 55.3 (no result: ADAM10 inh, ADAM17 inh) | FAS-TE inh conf inactive
COc1ccc(N2C(=O)C3ON(C4SC(=S)N(C)C4(C)C)C(c4ccc([N+](=O)[O-])cc4)C3C2=O)cc1 (configuration not stated)	none
